Compounds with a hit are over-represented: about 4.1% of the library has one in this group of screens.
Redox H2O2 prof – compounds producing H2O2 with reducing agent – biochemical, NIH compound library profiling, artefact control for MLSCN library redox annotation, primary screen. AID 878. activation, % at 10 µM. 200,000 compounds, 0.03% hits. DTT-dependent redox cycling H2O2, phenol red/HRP absorbance; 100% = 100 µM peroxide control, 0% = buffer;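 active = activation of at least 50% relative to the plate's high and low controls in the primary single-dose screen; inactive = activation below 50%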;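 also: compound incubated with DTT at 0.8 mM final as the reducing agent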
Cl transport mod – KCC2 (human) Cl- transport modulation. KCC2 cells, thallium flux FluoZin-2 fluorescence. B-score of Tl+ flux slope (higher = more flux/activation; lower = inhibition) at 10 µM. 190,000 compounds, 2.2% hits. AID 1456;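 active = thallium flux slope and its plate-corrected score both differing from the plate sample mean at a set confidence after two filtering rounds, in either direction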;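 also: slope of fluorescence scaled to starting intensity during 10 to 20 s after thallium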
ROMK primary – modulators of human ROMK potassium channel; P48048; B-score at 10 µM; Tet-inducible ROMK, thallium flux fluorescence; actives lie on both sides; AID 1918; 130,000 compounds, 2% hits;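 active = signal ratio slope over the read window, or its plate-corrected B-score, at least 3 SD from the plate mean, either direction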;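 also: B-score of the F/F0 ratio slope over 7 to 12 s after thallium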
Target sequence (P48048 whole entry, looked up): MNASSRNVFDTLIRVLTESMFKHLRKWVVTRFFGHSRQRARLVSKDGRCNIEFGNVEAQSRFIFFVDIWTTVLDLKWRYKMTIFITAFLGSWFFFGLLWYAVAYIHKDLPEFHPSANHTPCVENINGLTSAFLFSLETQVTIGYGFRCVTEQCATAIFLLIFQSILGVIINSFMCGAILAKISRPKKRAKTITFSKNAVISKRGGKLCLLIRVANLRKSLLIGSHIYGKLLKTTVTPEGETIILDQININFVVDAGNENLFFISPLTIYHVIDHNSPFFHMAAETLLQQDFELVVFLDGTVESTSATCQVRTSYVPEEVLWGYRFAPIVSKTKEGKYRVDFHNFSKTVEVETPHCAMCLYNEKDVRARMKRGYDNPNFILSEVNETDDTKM
Dynein cargo inh – blocks dynein driven cargo transport along microtubules | 3617.4 mouse cells, GR-EGFP nuclear translocation imaging; test concentration mostly 20 µM; stimulated with dexamethasone, 1 µM; stronger effect = lower value | z-score, hits read low | 220,000 compounds, 0.47% hits | AID 1381;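 active = plate z-score of nuclear minus cytoplasmic receptor signal below a set negative limit, without overly bright fluorescence or cell loss, cut at about -3.5 in these data, passing the limit was not always enough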;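 also: z-score of nuclear minus cytoplasmic ring GR-EGFP intensity difference per well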
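Schedule: 48 h induction, then 1 h compound, then 30 min agonist, 37 °C. Buffer or medium: tetracycline-free induction medium containing charcoal-stripped FBS. Reagent: 1.0 µM final dexamethasone stimulus. Evaluation: nuclear versus cytoplasmic GR-EGFP signal, averaged per well. Signal: high-content fluorescence imaging after fixation.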
Autophagy HCS – autophagy modulation, high-content screen; MEF GFP-LC3 puncta imaging; test concentration mostly 10 µM; calls only at 10 µM (by protocol); 190,000 compounds, 0.98% hits; AID 463193;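 active = percentage of spot-positive cells more than 3 SD above its plate mean, without a fluorescence outlier flag or 80% toxicity; inconclusive = no clear call, values can overlap the other calls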;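 also: spot-positive cell cutoff set from DMSO-treated cells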
ROMK retest – human ROMK channel modulation, retest confirmation; shares compounds with ROMK primary; ROMK thallium flux, fluorescence ratio; stronger effect = lower value; normalized thallium flux (F/F0 slope) at 10 µM; 3,000 compounds, 54% hits; AID 1917;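 active = Flux at 10 µM at least 3 SD below or above vehicle control mean in one or both replicates; inconclusive = no clear call, values can overlap the other calls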
Active calls of the source: *.

What do the screens show for `CC1(C2CC2)NC(=O)N(CC(=O)Nc2ccccc2-c2ccccc2)C1=O` (stereo unspecified)?
Redox H2O2 prof: 0; Cl transport mod: 1.7; ROMK primary: 0.097; Dynein cargo inh: 0.1; Autophagy HCS: inactive

How did COc1ccc(-n2c(Cc3ccccc3)nnc2SCc2ccc([N+](=O)[O-])cc2)cc1 do in these assays?
Redox H2O2 prof: 0; Cl transport mod: -2.3; ROMK primary: -2.3*; Dynein cargo inh: -0.83; Autophagy HCS: inactive; ROMK retest: 0.06*

What do the screens show for `Cc1cc(=O)[nH]c(-n2ncc(C#N)c2N)n1`?
Redox H2O2 prof: -2; Cl transport mod: 1.2; ROMK primary: -0.37; Dynein cargo inh: -0.033; Autophagy HCS: inactive

What do the screens show for `CN1CCN(NC(=O)CSc2ccc(Cl)cc2Cl)CC1`?
Redox H2O2 prof: 0; Cl transport mod: 0.053; ROMK primary: 0.0042; Dynein cargo inh: -0.43; Autophagy HCS: inactive

What do the screens show for `COc1ccc(C(C(=O)NCc2ccccc2)N(Cc2ccco2)C(=O)c2cnccn2)cc1` (stereo unspecified)?
Redox H2O2 prof: 0; Cl transport mod: -0.34; Dynein cargo inh: -0.58; Autophagy HCS: inactive

Results for Cn1cnnc1Sc1ccc(/C=C(\CC(=O)O)c2nc3ccccc3s2)cc1[N+](=O)[O-] ?
Cl transport mod: -1.5; Dynein cargo inh: -0.48

How did COc1cccc(NC(=O)COC(=O)c2ccccc2C(=O)N2CCN(c3ccccc3)CC2)c1 do in these assays?
Redox H2O2 prof: 0; Cl transport mod: 1.5; ROMK primary: -0.046; Dynein cargo inh: 0.49; Autophagy HCS: inactive

Results for COc1ccc(S(=O)(=O)N2CCCCCC2)cc1N(C)S(=O)(=O)c1ccc(C)cc1 ?
Redox H2O2 prof: 2; Cl transport mod: -0.83; Dynein cargo inh: 0.52; Autophagy HCS: inactive

What do the screens show for `COCCNC(=O)C(=O)NNC(=O)CCc1ccccc1`?
Redox H2O2 prof: 0; Cl transport mod: -0.12; ROMK primary: 0.0053; Dynein cargo inh: 0.22; Autophagy HCS: inactive

How did O=C1c2ccccc2C(Nc2ccc3c(c2)OCCO3)N1Cc1ccccc1 (stereo unspecified) do in these assays?
Redox H2O2 prof: 0; Cl transport mod: -2.4; Dynein cargo inh: -0.94; Autophagy HCS: inactive; ROMK retest: 0.078

How did COc1ccc(CNC(=O)[C@H](C)NC(=O)C2CCN(S(=O)(=O)c3ccc(C)cc3)CC2)cc1 do in these assays?
Redox H2O2 prof: 0; ROMK primary: 0.67; Dynein cargo inh: -0.51; Autophagy HCS: inactive; ROMK retest: 0.075

Results for CCCCCc1ccc(OCCOCCn2c[n+](C)c3ccccc32)c(CCCCC)c1 ?
Redox H2O2 prof: 0; Cl transport mod: 0.037; Dynein cargo inh: -5.6; Autophagy HCS: inactive; ROMK retest: 0.046*

How did CCn1nc(C)c(CN2CCc3c([nH]c4ccccc34)C2c2ccc(F)c(OC)c2)c1C (stereo unspecified) do in these assays?
Redox H2O2 prof: 1; ROMK primary: -0.18; Dynein cargo inh: -0.94; Autophagy HCS: inactive

Results for O=C(Nc1nc2ccccc2s1)Nc1ccc([N+](=O)[O-])cc1Cl ?
Dynein cargo inh: -0.35

What do the screens show for `CC(=O)c1ccc(-c2ccc(C(=O)N3CCCc4ccccc43)o2)cc1`?
Redox H2O2 prof: -1; Cl transport mod: -3; ROMK primary: -3.5*; Dynein cargo inh: 0.11; Autophagy HCS: inactive; ROMK retest: 0.057*

Results for O=C(NCCO)/C(=C\c1ccc([N+](=O)[O-])o1)NC(=O)c1ccccc1 ?
Redox H2O2 prof: 0; Cl transport mod: -0.023; ROMK primary: -0.077; Dynein cargo inh: -0.35; Autophagy HCS: inactive

Results for O=C(N/N=C/c1ccc(-c2ccc(Br)cc2)o1)c1ccc2c(c1)OCO2 ?
Redox H2O2 prof: 0; ROMK primary: 2*; Dynein cargo inh: -1.7; Autophagy HCS: inactive; ROMK retest: 0.081

What do the screens show for `CN1C(c2ccc(F)cc2)=CS/C1=C(/C#N)c1nnc(N2CCOCC2)n1-c1ccccc1`?
Redox H2O2 prof: 0; Cl transport mod: -2.1; Dynein cargo inh: inactive; Autophagy HCS: inactive

How did CCCOc1ccc(C(=O)NCC(C)(C)N2CCOCC2)cc1 do in these assays?
Redox H2O2 prof: 0; Cl transport mod: 0.45; ROMK primary: 0.82; Dynein cargo inh: -1.4; Autophagy HCS: inactive

What do the screens show for `CC(C)(C)c1cc(C(=O)NNC(=O)Nc2ccccc2)n(Cc2ccccc2)n1`?
Cl transport mod: 0.4; Dynein cargo inh: 0.26

How did COc1ccc(CN(CCN(C)C)c2ccccn2)cc1 do in these assays?
Redox H2O2 prof: -1; Cl transport mod: 2.3; Dynein cargo inh: -0.83; Autophagy HCS: inactive

How did O=C(CSc1nnc(-c2ccco2)o1)c1ccc(O)cc1O do in these assays?
Redox H2O2 prof: 0; Cl transport mod: -0.00022; ROMK primary: -0.95; Dynein cargo inh: 1.4; Autophagy HCS: inactive

What do the screens show for `Cc1ccc(/C=[N+](\[O-])c2ccc(N(C)C)cc2)c2nsnc12`?
Redox H2O2 prof: -1; Dynein cargo inh: -2.1; Autophagy HCS: inactive; ROMK retest: 0.047*

What do the screens show for `O=C(Nc1c(S(=O)(=O)c2ccc(Cl)cc2)csc1Br)c1ccccc1Cl`?
Cl transport mod: -1.4; Dynein cargo inh: -0.42

What do the screens show for `COc1cc(C(=O)N[C@H](C(=O)Nc2nnc(C3CC3)s2)C(C)C)cc(OC)c1OC`?
Cl transport mod: 0.0072; Dynein cargo inh: 0.89

What do the screens show for `CC1(C)Cc2c(C#N)c(SCC(=O)c3ccccc3)nc(N3CCOCC3)c2CO1`?
Redox H2O2 prof: 2; Cl transport mod: -0.61; ROMK primary: -3.9*; Dynein cargo inh: -0.015; Autophagy HCS: inactive; ROMK retest: 0.053*

How did COc1ccc(OC)c(/C=C2\SC(=S)N(C(C(=O)O)c3ccccc3)C2=O)c1 (stereo unspecified) do in these assays?
Dynein cargo inh: 3.4; ROMK retest: 0.052*

Results for Cc1ccc(NC2Sc3ccccc3NC2=O)cc1 (stereo unspecified) ?
Redox H2O2 prof: 0; Cl transport mod: 0.75; ROMK primary: 0.64; Dynein cargo inh: -0.95; Autophagy HCS: inactive

Results for O=c1c(Cc2c(F)cccc2Cl)c(O)ccn1CCCn1ccnc1 ?
Redox H2O2 prof: -1; Cl transport mod: 2.3; ROMK primary: 0.6; Dynein cargo inh: -0.27; Autophagy HCS: inactive

How did Cc1cccc(-c2nc(CN3CCCC(C(=O)NC4CCCCCC4)C3)c(C)o2)c1 (stereo unspecified) do in these assays?
Redox H2O2 prof: -7; ROMK primary: -3.5*; Dynein cargo inh: -0.27; Autophagy HCS: inactive; ROMK retest: 0.062*

Source: PubChem BioAssay (several laboratories)
